# Key:
# rat = details: translational rat model; increased nephrotoxic effect; cited from earlier work
# male Sprague-Dawley rats [1] = test: Iohexol-measured GFR; type: in vivo, Sprague-Dawley rat; details: Baseline (day 0, before vancomycin); dose-matched bolus group versus humanized infusion group as referent; marginal difference, mixed effects model
# male Sprague-Dawley rats [2] = test: Urinary KIM-1, kidney injury biomarker, 24-hour urine; type: in vivo, Sprague-Dawley rat; details: dose-matched bolus versus humanized infusion as referent
# Outline: (§1)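 Male Sprague-Dawley rats were housed in metabolic cages, with 24-h urine collected from baseline (day 0) through day 2. On day 1 the glycopeptide was given IV either as 30.8 mg in 6.0 mL saline by variable-rate infusion over 24 hours (n=11), or as 15.4 mg boluses over 2 minutes every 12 hours ×2 plus volume-matching saline infusion (n=8). Analysis: mixed-effects model, day 0 referent, Bonferroni-corrected group-by-day tests.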
# male Sprague-Dawley rats [3] = test: Urinary clusterin, kidney injury biomarker, 24-hour urine; type: in vivo, Sprague-Dawley rat; details: dose-matched bolus versus humanized infusion as referent
# Outline: as §1
# male Sprague-Dawley rats [4] = test: Urinary osteopontin; type: in vivo, Sprague-Dawley rat; details: dose-matched bolus versus humanized infusion as referent
# Outline: as §1
Structure (SMILES),"increase of urinary KIM-1 when added to vancomycin, compared to vancomycin (rat) [ng/24 hours]","GFR difference, mean (95% CI) (male Sprague-Dawley rats [1]) [mL/min/100 g body weight]","KIM-1 difference, mean (95% CI) (male Sprague-Dawley rats [2]; Day 1) [ng]","KIM-1 difference, mean (95% CI) (male Sprague-Dawley rats [2]; Day 2) [ng]","Urinary clusterin difference, mean (95% CI) (male Sprague-Dawley rats [3]; Day 1) [ng]","Urinary clusterin difference, mean (95% CI) (male Sprague-Dawley rats [3]; Day 2) [ng]","Urinary OPN difference, mean (95% CI) (male Sprague-Dawley rats [4]; Day 1) [ng]","Urinary OPN difference, mean (95% CI) (male Sprague-Dawley rats [4]; Day 2) [ng]"
Cc1onc(-c2c(F)cccc2Cl)c1C(=O)N[C@@H]1C(=O)N2[C@@H]1SC(C)(C)[C@@H]2C(=O)O [flucloxacillin],58 to 140,,,,,,,
CN[C@H](CC(C)C)C(=O)N[C@H]1C(=O)N[C@@H](CC(N)=O)C(=O)N[C@H]2C(=O)N[C@H]3C(=O)N[C@H](C(=O)N[C@H](C(=O)O)c4cc(O)cc(O)c4-c4cc3ccc4O)[C@H](O)c3ccc(c(Cl)c3)Oc3cc2cc(c3O[C@@H]2O[C@H](CO)[C@@H](O)[C@H](O)[C@H]2O[C@H]2C[C@](C)(N)[C@H](O)[C@H](C)O2)Oc2ccc(cc2Cl)[C@H]1O [vancomycin],,0.05,9.80,-2.27,1932,-3103,-1.76,0.52

# Source: article PMC11060919 (International journal of antimicrobial agents, 2024)
